STAT1 inh: STAT1 signaling inhibitors, primary screen, cell-based, HTS, luciferase reporter; NIH 3T3 STAT1-luciferase reporter, IFN-gamma, luminescence; inhibition, % at 5.5 µM; 200,000 compounds, 0.35% hits; AID 920, 2007;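 active = inhibition above a set limit, the mean inhibition across all tested compounds plus 3 SD, cut at about 34% in these data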;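 note: 0% = IFN-gamma with DMSO and 100% = IFN-gamma with 300 µM nifuroxazide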
STAT1 act: STAT1 signaling activators, primary screen, cell-based, HTS, luciferase reporter; AID 932, 2007; NIH 3T3 STAT1-luciferase reporter, IFN-gamma, luminescence; 100% = IFN-gamma alone, no compound; 200,000 compounds, 2.6% hits; activation (% of control), % at 5.5 µM;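 active = activation above the screen-wide mean activation plus 3 SD, cut at about 130% in these data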;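 note: raw ratio to IFN-gamma control signal so 100% means no change and 0% no light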
NF-kB expr up: activators of NF-kB expression in neurons, primary screen, cell-based, HTS | human neuronal cells, NF-kB reporter expression; stronger effect = higher value | fold change at 12.5 µM | 190,000 compounds, 1.6% hits | AID 1239, 2008; in the data active = fold change above about 3.3
STAT3 act: IL-6 driven STAT3 reporter potentiators, primary screen, U3A cells, luciferase, luminescence, MLSCN library | 190,000 compounds, 0.91% hits | activation (% of control), % at 5.6 µM | IL-6 STAT3-luciferase reporter; 100% = signal with IL-6 EC80 alone;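 active = activation above the screen-wide mean of compound activation plus 3 SD, cut at about 130% in these data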;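 note: 0% = background luminescence of wells with medium and substrate only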
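Material: STAT3-luciferase reporter U3A cells; Probe or stimulus: IL-6 (33 ng/mL); Incubation: compound pre-incubation 1 h before IL-6, then 6 h stimulation at 37 °C; Technique: luminescence from STAT3-driven luciferase reporter; Evaluation: % activation versus median of IL-6-stimulated wells; Controls: IL-6-only high control.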
STAT3 inh-1: IL-6 driven STAT3 reporter inhibitors, primary screen, U3A cells, luciferase, luminescence, MLSCN library; IL-6 STAT3-luciferase reporter; host cell line lacks STAT1; inhibition, % at 5.5 µM; 190,000 compounds, 0.89% hits; AID 862, 2007;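 active = inhibition above the mean inhibition across all screened compounds plus 3 SD, cut at about 44% in these data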;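 note: 0% = DMSO only wells and 100% = 100 µM nifuroxazide control wells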
APP 5'UTR act: activators of APP 5'UTR luciferase reporter, primary screen, SH-SY5Y cells | SH-SY5Y APP 5'UTR luciferase reporter, luminescence; zero percent = DMSO vehicle wells | activation, % at 2 µM | 190,000 compounds, 1% hits;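 active = activation above a set limit, based on mean plus 3 SD of controls, cut at about 140% in these data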
STAT3 inh-2: STAT3 reporter inhibitors, retest of hits, confirmation, U3A cells, luciferase, luminescence; shares compounds with STAT3 inh-1; IL-6 STAT3 luciferase reporter; cell line lacks STAT1; inhibition, % at 5.7 µM; 1,200 compounds, 45% hits; AID 1265, 2008;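 active = inhibition above the hit cutoff computed for the primary STAT3 screen, cut at about 44% in these data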;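 note: 0% = IL-6 plus DMSO and 100% = IL-6 plus nifuroxazide control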
NFkB inh STAT3ct: NF-kB reporter inhibitors in human cells, confirmation, counter-screen for STAT3 inhibitor project, cell-based, HEK293T, luciferase, TNF-alpha stimulus | shares compounds with STAT3 inh-1 | TNF-alpha induced | inhibition, % at 5.7 µM | 1,200 compounds, 36% hits;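 active = inhibition above the mean of solvent-only control wells plus 3 SD, cutoff set per campaign, cut at about 13% in these data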;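 note: 0% = TNF-alpha with DMSO and 100% = TNF-alpha with MG high control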
STAT1 inh STAT3c: STAT1 reporter inhibitors, IFN-gamma induced, confirmation, counter-screen for STAT3 inhibitor project, cell-based, NIH 3T3, luciferase luminescence. shares compounds with STAT3 inh-1. NIH 3T3 STAT1-luciferase reporter. inhibition, % at 5.7 µM. 1,200 compounds, 27% hits;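 active = inhibition above the mean plus 3 SD of solvent-only control wells, limit set per screening run, cut at about 16% in these data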;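 note: 0% = DMSO with IFN-gamma and 100% = nifuroxazide control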
* = called active by the depositor; nt = not tested or not shown. In the library only some 4.9% were active in any assay of this set; here they are far more common.

SMILES | STAT1 inh | STAT1 act | NF-kB expr up | STAT3 act | STAT3 inh-1 | APP 5'UTR act | STAT3 inh-2 | NFkB inh STAT3ct | STAT1 inh STAT3c
COc1ccc2cc(-c3cc(C(=O)OCC(=O)NC4CCS(=O)(=O)C4)c4ccccc4n3)ccc2c1 (stereo unspecified) | -18 | 116 | 2.4 | 47 | 62* | 40 | 41 | 1 | -17
CCCCCn1c(=O)[nH]c2cc(C(=O)N3CCN(Cc4ccc5c(c4)OCO5)CC3)ccc2c1=O | 15 | 86 | 0.62 | 28 | 87* | 0 | 88* | 42* | 23*
Cc1cc(NC(=O)c2cc(-c3ccco3)on2)nn1Cc1ccc(Cl)cc1 | -2 | 101 | 1.2 | 52 | 63* | -15 | 58* | 13* | -8
O=C(N/N=C/c1ccccc1OCc1ccccc1)c1cccs1 | -14 | 112 | 0.97 | 107 | -11 | 4 | nt | nt | nt
Cc1ccc(C)c(N=Nc2ccc(O)c3ncccc23)c1 | 17 | 83 | 0.56 | 63 | 46* | -33 | -23 | -22 | -41
CCc1ccc(CNC(=O)c2cc3c(C)nc4ccccc4c3o2)cc1 | 18 | 84 | 0.46 | 60 | 52* | -8 | 39 | 4 | 13
CCCCNC(=O)NC1CCCC1 | 6 | 94 | 1.2 | 101 | 2 | 2 | nt | nt | nt
Cc1csc(SCC(=O)c2cc(C)n(Cc3cccs3)c2C)n1 | 40* | 75 | 0.73 | 35 | 79* | 120 | 52* | 24* | -26
COc1cc(CSc2nnnn2-c2ccc(C)cc2)cc(OC)c1OC | 22 | 79 | 0.71 | 46 | 69* | 7 | 70* | 26* | 22*
COc1cccc2cc(-c3nnc(-c4ccccc4)o3)c(=O)oc12 | -22 | 120 | 1.9 | 64 | 46* | 138* | 31 | 3 | -67
NC(=O)c1sc2nc3c(cc2c1N)CCC3 | -10 | 109 | 2 | 83 | 26 | 27 | nt | nt | nt
COC(=O)c1ccc(-c2nc3cc(Cl)c(N)cc3s2)cc1 | -48 | 146* | 1.6 | 25 | 87* | 142* | 69* | 31* | -4
N#Cc1cc(NC(=O)c2ccc(F)cc2)c(=O)n2c1[nH]c1ccccc12 | 1 | 100 | 0.56 | 67 | 41 | 9 | nt | nt | nt
CCOc1ccc(Nc2cc(C)nc3nc(C)nn23)cc1 | -2 | 102 | 0.99 | 91 | 10 | 8 | nt | nt | nt
C/C(=N\NC(=O)c1ccccc1O)c1cccs1 | -14 | 114 | 3.6* | 51 | 61* | 107 | 29 | -2 | -8
Cc1c(C(C)C)c(=O)n(-c2ccc(S(=O)(=O)NC3CCCCC3)cc2)n1C | 22 | 79 | 0.96 | 57 | 53* | -12 | 59* | 14* | 21*
Cc1ccccc1Nc1nc(N)nc(COC(=O)c2ccc(O)cc2)n1 | -3 | 103 | 1 | 82 | 24 | 12 | nt | nt | nt
COc1ccc(NS(=O)(=O)c2ccc(O)c(NC(=O)c3ccc(S(=O)(=O)N4CCCCCC4)cc3)c2)cc1 | 4 | 96 | 1.1 | 96 | 3 | 12 | nt | nt | nt
CCOC(=O)C(C(=O)Nc1cccc(C)n1)C1CCCCC1 (stereo unspecified) | -5 | 104 | 1.3 | 104 | -2 | -7 | nt | nt | nt
COc1ccc(CC2SC(=Nc3ccc(F)cc3)NC2=O)cc1 (stereo unspecified) | -1 | 100 | 0.94 | 106 | -6 | 4 | nt | nt | nt
O=C(NCc1ccncc1)c1ccc(Oc2ccccc2)cc1 | 11 | 89 | 1.1 | 75 | 31 | -5 | nt | nt | nt
CCCCCc1ccc(OCCCC[n+]2cccc(C)c2)c(CCCCC)c1 | 27 | 74 | 1.1 | 54 | 58* | -14 | 48* | -1 | 26*
Cc1ccccc1NS(=O)(=O)c1cc(C(=O)Nc2cccc(N(C)S(C)(=O)=O)c2)ccc1C | 8 | 93 | 0.78 | 96 | 10 | 6 | nt | nt | nt
COc1ccc(C(=O)Nn2c(SCC(=O)NCc3ccco3)nc3ccccc3c2=O)cc1 | 9 | 93 | 0.85 | 48 | 67* | 77 | 34 | 24* | -50
CSCC[C@H](NC(=O)C(C)Oc1ccc(Cl)cc1)c1nc2ccccc2[nH]1 (stereo partly specified) | -1 | 100 | 0.84 | 109 | -8 | 15 | nt | nt | nt
SMILES | STAT1 inh | STAT1 act | NF-kB expr up | STAT3 act | STAT3 inh-1 | APP 5'UTR act | STAT3 inh-2 | NFkB inh STAT3ct | STAT1 inh STAT3c
C=CCN=C1NN=C(c2cc(C)n(CC=C)c2C)CS1 | 25 | 78 | 0.25 | 38 | 74* | 58 | 50* | 26* | 2
CCn1c2ccccc2c2cc(NC(=O)c3cc(OC)c(OC)c(OC)c3)ccc21 | -3 | 103 | 3.2 | 116 | -8 | -8 | nt | nt | nt
O=C(Nc1cccnc1Cl)c1ccc2c(Cl)c3c(nc2c1)CCC3 | -37 | 135* | 5.9* | 54 | 56* | 242* | 12 | -39 | -96
CC(C)CC(=O)Nc1ccc(-c2cn3ccsc3n2)cc1 | -4 | 104 | 6.7* | 65 | 46* | 169* | 20 | -20 | -45
S=C(NCCc1ccccc1)Nc1cccc2cnccc12 | 26 | 76 | 0.97 | 44 | 68* | 6 | 73* | 25* | 23*
CC(=O)Nc1ccc(/C=N/Nc2nc3ccccc3[nH]2)cc1 | -16 | 115 | 1.6 | 102 | -8 | 20 | nt | nt | nt
S=C1NCCOCCOCCNC(=S)N2CCOCCOCCN1CCOCCOCC2 | 1 | 99 | 1 | 98 | 14 | 7 | nt | nt | nt
COc1ccc(NC(=O)c2c3c(nc4ccccc24)CCC3)cc1S(=O)(=O)N1CCOCC1 | 5 | 95 | 0.75 | 108 | 0 | 8 | nt | nt | nt
CC(C)(C)c1ccc(/C=C/C(=O)N2CCN(c3ncccn3)CC2)cc1 | 1 | 99 | 1 | 108 | -7 | -2 | nt | nt | nt
CC(C)(C)C(=O)Nc1ccc(-c2cn3ccsc3n2)cc1 | 31 | 72 | 3.3* | 43 | 72* | 158* | 42 | -2 | -21
CC1CCc2c(sc(NC(=O)COC(=O)c3ccc(O)cc3)c2C#N)C1 (stereo unspecified) | -7 | 107 | 1.3 | 111 | -4 | -2 | nt | nt | nt
C/C(=N\Nc1ccc(Cl)c(C(=O)O)c1)c1cc2ccccc2o1 | -16 | 114 | 0.99 | 97 | 11 | 11 | nt | nt | nt

Assay outcomes as filed in PubChem.
